What was measured:
KB [1] = assay: Photocytotoxicity against human KB cells overexpressing folate receptor assessed as cell viability incubated for 24 hrs followed by halogen light illumination measured after 20 mins by MTT assay; format: functional, cell-based
In short: (§1)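 Cells seeded at about 1 × 10^4 (KB) or 2 × 10^4 (MCF-7) per well, grown overnight, then exposed to serial dilutions in folic acid free RPMI 1640. Dilutions came from 1.6 mM DMF stocks taken to 80 μM with aqueous Tween 80. After PBS rinse and fresh medium, cells were illuminated (halogen lamp, λ > 610 nm, 40 mW cm−2, 20 min, 48 J cm−2) and kept overnight at 37 °C. Read by MTT (3 h) with SDS/isopropanol solubilisation and A540. Viability is relative to wells without compound; three experiments in quadruplicate, mean ± SEM.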

MCF7 [2] = assay: Cytotoxicity against human MCF7 cells expressing low level of folate receptor assessed as cell viability at 80 uM after 24 hrs by MTT assay in absence of halogen light; format: cell-based; conditions: mcf7, 24 h
MCF7 [3] = assay: Photocytotoxicity against human MCF7 cells expressing low level of folate receptor assessed as cell viability incubated for 24 hrs followed by halogen light illumination measured after 20 mins by MTT assay; format: functional, cell-based; in short: as §1
MCF7 [4] = assay: Selectivity ratio of IC50 for human MCF7 cells expressing low level of folate receptor to IC50 for human KB cells overexpressing folate receptor; format: functional; in short: as §1
[5] = Cellular uptake in lysosome of human KB cells overexpressing folate receptor at 1 uM after 24 hrs by lyso-tracker DND 26-based confocal microscopic analysis; format: ADME, cell-based
In short: (§2)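 KB cells (about 1 × 10^5 on coverslips, overnight at 37 °C, 5% CO2) given conjugate at 1 μM in folic acid free medium for 24 h. Then 15 min with Lyso-Tracker Green DND 26 (4.0 μM in medium), Mito-Tracker Green FM (0.2 μM in medium) or ER-Tracker Green (1.0 μM in PBS). PBS rinse; confocal imaging with 488 nm argon and 633 nm He-Ne lasers.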

[6] = Induction of singlet oxygen formation in DMF assessed as photodegradation of DPBF at 4 uM; format: physicochemical
In short: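 Singlet oxygen generation measured in DMF with 1,3-diphenylisobenzofuran as scavenger. Scavenger photodegradation followed as the fall in absorbance at 415 nm over time, with ZnPc as the reference.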

KB [7] = assay: Cellular uptake in human KB cells overexpressing folate receptor at 1 uM after 24 hrs by bright field microscopy-based fluorescence assay; format: ADME, cell-based
In short: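 About 2 × 10^5 KB cells grown overnight on coverslips, then exposed to conjugate (1.0 μM) in folic acid free medium for 24 h at 37 °C. PBS rinse; confocal imaging with 633 nm He-Ne excitation and emission collected at 650−750 nm. Mean intracellular fluorescence taken over 50 cells per sample, reported as mean ± SD.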

KB [8] = assay: Cytotoxicity against human KB cells overexpressing folate receptor assessed as cell viability at 80 uM after 24 hrs by MTT assay in absence of halogen light; format: cell-based
[9] = Cellular uptake in endoplasmic reticulum of human KB cells overexpressing folate receptor at 1 uM after 24 hrs by ER-tracker green based-confocal microscopic analysis; format: ADME, cell-based; in short: as §2
MCF7 [10] = assay: Cellular uptake in human MCF7 cells expressing low level of folate receptor at 5 uM after 24 hrs by bright field microscopy-based fluorescence assay; format: ADME, cell-based; conditions: mcf7, 24 h
In short: (§3)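 KB or MCF-7 cells (about 2 × 10^5 on coverslips, overnight at 37 °C, 5% CO2) incubated 24 h with 5.0 μM conjugate in folic acid free medium. PBS rinse; inverted microscope with 630 nm excitation, emission collected above 660 nm. Mean intracellular fluorescence from 24 cells per sample (mean ± SD), compared between the two lines.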

KB [11] = assay: Photocytotoxicity against human KB cells overexpressing folate receptor assessed as cell viability at IC50 incubated for 24 hrs followed by halogen light illumination measured after 20 mins by MTT assay in presence of free folic acid; format: functional
KB [12] = assay: Cellular uptake in human KB cells overexpressing folate receptor at 5 uM after 24 hrs by bright field microscopy-based fluorescence assay; format: ADME, cell-based; in short: as §3
[13] = Ratio of cellular uptake in human KB cells to human MCF7 cells at 5 uM after 24 hrs; format: ADME, cell-based; conditions: mcf7, 24 h; in short: as §3
[14] = Cellular uptake in mitochondria of human KB cells overexpressing folate receptor at 1 uM after 24 hrs by mito-tracker green FM-based confocal microscopic analysis; format: ADME; in short: as §2

| SMILES | IC50 (KB [1]) | Activity (MCF7 [2]) | IC50 (MCF7 [3]) | Ratio IC50 (MCF7 [4]) | Drug uptake [5] | Activity [6] | Drug uptake (KB [7]) | Activity (KB [8]) | Drug uptake [9] | Drug uptake (MCF7 [10]) | Activity (KB [11]) | Drug uptake (KB [12]) | Ratio [13] | Drug uptake [14] |
| --- | --- | --- | --- | --- | --- | --- | --- | --- | --- | --- | --- | --- | --- | --- |
| Nc1nc(=O)c2nc(CNc3ccc(C(=O)N[C@@H](CCC(=O)O)C(=O)O)cc3)cnc2[nH]1 [FOLIC ACID] | 0.5 µM |  |  |  |  |  |  |  |  |  |  |  |  |  |
| COCCOCCOCCOc1ccc(/C=C/C2=[N+]3C(=C(c4ccc(OCCOCCOCCOCc5cn(CCOCCOCCNC(=O)CC[C@H](NC(=O)c6ccc(NCc7cnc8nc(N)[nH]c(=O)c8n7)cc6)C(=O)O)nn5)cc4)c4c(C)c(I)c(/C=C/c5ccc(OCCOCCOCCOC)cc5)n4[B-]3(F)F)C(C)=C2I)cc1 | 0.18 µM | Non-toxic | 1 µM | 6 | Active | Active | Active | Non-toxic | Active |  |  |  |  |  |
| C#CCOCCOCCOCCOc1ccc(C2=C3C(C)=C(I)C(/C=C/c4ccc(OCCOCCOCCOC)cc4)=[N+]3[B-](F)(F)n3c(/C=C/c4ccc(OCCOCCOCCOC)cc4)c(I)c(C)c32)cc1 | 0.02 µM |  | 0.06 µM | 3 |  |  |  |  |  |  |  |  |  |  |
| COCCOCCOCCOc1ccc(/C=C/C2=[N+]3C(=C(c4ccc(OCc5cn(CCOCCOCCNC(=O)CC[C@H](NC(=O)c6ccc(NCc7cnc8nc(N)[nH]c(=O)c8n7)cc6)C(=O)O)nn5)cc4)c4c(C)c(I)c(/C=C/c5ccc(OCCOCCOCCOC)cc5)n4[B-]3(F)F)C(C)=C2I)cc1 | 0.06 µM | Non-toxic | 2.56 µM | 43 | Active | Active | Active | Non-toxic | Active | Not Active | 94% | Active | 5 | Not Active |
